Data published in ChEMBL document CHEMBL4257543, “Structural optimization and antibacterial evaluation of rhodomyrtosone B analogues against MRSA strains” (Medchemcomm, 2018).
Values after ≈ are worked out from the molar mass of the structure shown. Active and inactive are the calls of the source.

Tests used:
[1] = system: Staphylococcus aureus; test: Antibacterial activity against methicillin-resistant Staphylococcus aureus JCSC 4788 by micro dilution susceptibility test; type: functional
Procedure, shortened: (§1)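 Microbroth dilution MIC in Mueller–Hinton broth following CLSI guidelines, vancomycin as positive control; resazurin added as visible growth indicator. Assays run at least in triplicate.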

[2] = system: Staphylococcus aureus; test: Antibacterial activity against Staphylococcus aureus ATCC 6538 by micro dilution susceptibility test; type: functional; procedure, shortened: as §1
[3] = system: Staphylococcus aureus; test: Antibacterial activity against Staphylococcus aureus ATCC 29213 by micro dilution susceptibility test; type: functional; procedure, shortened: as §1
[4] = system: Staphylococcus aureus; test: Antibacterial activity against Staphylococcus aureus CMCC 26003 by micro dilution susceptibility test; type: functional; procedure, shortened: as §1
[5] = system: Staphylococcus aureus; test: Antibacterial activity against methicillin-resistant Staphylococcus aureus JCSC 2172 by micro dilution susceptibility test; type: functional; procedure, shortened: as §1
[6] = system: Staphylococcus aureus; test: Antibacterial activity against methicillin-resistant Staphylococcus aureus JCSC 3063 by micro dilution susceptibility test; type: functional; procedure, shortened: as §1
[7] = system: Staphylococcus aureus; test: Antibacterial activity against methicillin-resistant Staphylococcus aureus JCSC 4469 by micro dilution susceptibility test; type: functional; procedure, shortened: as §1
[8] = system: Staphylococcus aureus; test: Antibacterial activity against methicillin-resistant Staphylococcus aureus JCSC 4744 by micro dilution susceptibility test; type: functional; procedure, shortened: as §1
[9] = system: Staphylococcus aureus; test: Antibacterial activity against methicillin-resistant Staphylococcus aureus NCTC 10442 by micro dilution susceptibility test; type: functional; procedure, shortened: as §1
[10] = system: Staphylococcus aureus; test: Antibacterial activity against methicillin-resistant Staphylococcus aureus N315 by micro dilution susceptibility test; type: functional; procedure, shortened: as §1
[11] = system: Staphylococcus aureus; test: Antibacterial activity against methicillin-resistant Staphylococcus aureus 85/2082 by micro dilution susceptibility test; type: functional; procedure, shortened: as §1
[12] = system: Bacillus cereus; test: Antibacterial activity against Bacillus cereus ATCC 10876 by micro dilution susceptibility test; type: functional
Procedure, shortened: (§2)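 Microbroth dilution MIC in Mueller–Hinton broth following CLSI guidelines, with vancomycin as positive control; assays run at least in triplicate.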

[13] = system: Cutibacterium acnes; test: Antibacterial activity against Propionicibacterium acnes ATCC 6919 by micro dilution susceptibility test; type: functional
Procedure, shortened: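 Microbroth dilution MIC in Mueller–Hinton broth following CLSI guidelines; […]; resazurin added as visible growth indicator; vancomycin positive control; at least triplicate.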

[14] = system: Enterococcus faecalis; test: Antibacterial activity against Enterococcus faecalis ATCC 29212 by micro dilution susceptibility test; type: functional; procedure, shortened: as §2
[15] = system: Staphylococcus epidermidis; test: Antibacterial activity against Staphylococcus epidermidis ATCC 12228 by micro dilution susceptibility test; type: functional; procedure, shortened: as §2
[16] = system: Enterococcus faecium; test: Antibacterial activity against vancomycin-resistant Enterococcus faecium by micro dilution susceptibility test; type: functional; procedure, shortened: as §1
[17] = system: Paenibacillus polymyxa; test: Antibacterial activity against Bacillus polymyxa GIM 1.467 by micro dilution susceptibility test; type: functional; procedure, shortened: as §2
[18] = system: Paenibacillus polymyxa; test: Antibacterial activity against Bacillus polymyxa ATCC 842 by micro dilution susceptibility test; type: functional; procedure, shortened: as §2
[19] = system: Escherichia coli; test: Antibacterial activity against Escherichia coli ATCC 8739 by micro dilution susceptibility test; type: functional; procedure, shortened: as §2
[20] = system: Salmonella typhi; test: Antibacterial activity against Salmonella typhi CMCC 44102 by micro dilution susceptibility test; type: functional, Salmonella enterica subsp. enterica serovar Typhi; conditions: Salmonella enterica; procedure, shortened: as §1
[21] = system: Shigella dysenteriae; test: Antibacterial activity against Shigella dysenteriae CMCC 51252 by micro dilution susceptibility test; type: functional; procedure, shortened: as §1
[22] = system: Candida albicans; test: Antibacterial activity against Candida albicans ATCC 10231 by micro dilution susceptibility test; type: functional; procedure, shortened: as §2
[23] = system: Staphylococcus aureus; test: Antibacterial activity against methicillin-resistant Staphylococcus aureus JCSC 4788 at sub-MIC re-passaged at 24 hrs intervals for 5 times by micro dilution susceptibility test; type: functional, organism-based
Procedure, shortened: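 Exponential-phase MRSA JCSC 4788 at 37 °C passaged into fresh MHB containing compound at a sub-inhibitory concentration and re-passaged at 24 h intervals up to at least 20 passages; MIC then redetermined by CLSI microbroth dilution in MHB. Resistance defined as a more than 4-fold increase over the initial MIC.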

[24] = system: Staphylococcus aureus; test: Ratio of MIC for methicillin-resistant Staphylococcus aureus JCSC 4788 re-passaged at 24 hrs intervals for 20 times to MIC for methicillin-resistant Staphylococcus aureus JCSC 4788; type: functional
Procedure, shortened: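 Sequential passaging of MRSA JCSC 4788 in MHB with sub-inhibitory compound at 24 h intervals for at least 20 passages at 37 °C. MIC after passaging, by CLSI microbroth dilution, is divided by the initial MIC. Resistance is defined as a rise of more than 4-fold.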

[25] = system: Staphylococcus aureus; test: Induction of membrane disruption in methicillin-resistant Staphylococcus aureus JCSC 4788 assessed as increase in fluorescence intensity at 0.25 to 8 ug/ml measured after 3 hrs by SYTOX green dye based fluorescence assay; type: functional, organism-based
Procedure, shortened: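 Exponential-phase MRSA JCSC 4788 washed and set to OD620 0.4 in 0.85% NaCl, exposed to serial compound concentrations for 3 h, then 3 μM SYTOX Green for 20 min. Fluorescence read at ex 504/em 523 nm with melittin as positive control and vancomycin as comparator; mean ± SD, n = 3.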

[26] = system: Staphylococcus aureus; test: Antibacterial activity against methicillin-resistant Staphylococcus aureus JCSC 4788 in Balb/c mouse skin infection model assessed as reduction in skin ulcer formation at 40 ug administered as single dose via intradermal route measured 3 to 8 days post-infection; type: functional, organism-based
Procedure, shortened: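 Female BALB/c mice (18–20 g) injected intradermally in abdominal skin with 0.1 mL of MRSA JCSC 4788 (1×10^8 CFU) mixed with a single 40 μg dose in DMSO; DMSO-vehicle controls. Body weight and lesion size recorded daily for 11 days, ulcers imaged at 3 and 8 days; n = 6, mean ± SD.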

Compound: CCCCCCCCCCCC(=O)c1c(O)cc(O)c2c1OC1=C(C(=O)C(C)(C)C(=O)C1(C)C)C2CC(C)C (stereo not drawn)
- MIC [1]: 8 µg/mL (≈ 14.8 µM)
- MIC [2]: 8 µg/mL (≈ 14.8 µM)

Compound: CC(C)CC1C2=C(Oc3c(C(=O)C4CCCCC4)c(O)cc(O)c31)C(C)(C)C(=O)C(C)(C)C2=O (stereo not drawn)
- MIC [1]: 4 µg/mL (≈ 8.54 µM)
- MIC [2]: 2 µg/mL (≈ 4.27 µM)

Compound: CCC(=O)c1c(O)cc(O)c2c1OC1=C(C(=O)C(C)(C)C(=O)C1(C)C)C2CC(C)C (stereo not drawn)
- MIC [1]: 2 µg/mL (≈ 4.83 µM)
- MIC [2]: 2 µg/mL (≈ 4.83 µM)

Compound: CC(C)CC(=O)c1c(O)cc(O)c2c1OC1=C(C(=O)C(C)(C)C(=O)C1(C)C)C2CC(C)C (stereo not drawn)
- MIC [1]: 1 µg/mL (≈ 2.26 µM)
- MIC [2]: 0.5 to 1 µg/mL (≈ 1.13 to 2.26 µM)
- MIC [3]: 1 µg/mL (≈ 2.26 µM)
- MIC [4]: 0.5 µg/mL (≈ 1.13 µM)
- MIC [5]: 0.5 µg/mL (≈ 1.13 µM)
- MIC [6]: 0.5 µg/mL (≈ 1.13 µM)
- MIC [7]: 0.5 µg/mL (≈ 1.13 µM)
- MIC [8]: 0.5 µg/mL (≈ 1.13 µM)
- MIC [9]: 1 µg/mL (≈ 2.26 µM)
- MIC [10]: 1 µg/mL (≈ 2.26 µM)
- MIC [11]: 1 µg/mL (≈ 2.26 µM)
- MIC [12]: 0.5 µg/mL (≈ 1.13 µM)
- MIC [13]: 0.5 µg/mL (≈ 1.13 µM)
- MIC [14]: 1 µg/mL (≈ 2.26 µM)
- MIC [15]: 1 µg/mL (≈ 2.26 µM)
- MIC [16]: 2 µg/mL (≈ 4.52 µM)
- MIC [17]: > 32 µg/mL
- MIC [18]: > 32 µg/mL
- MIC [19]: > 32 µg/mL
- MIC [20]: > 32 µg/mL
- MIC [21]: > 32 µg/mL
- MIC [22]: > 32 µg/mL

Compound: CC(C)CC1C2=C(Oc3c(C(=O)Cc4ccccc4)c(O)cc(O)c31)C(C)(C)C(=O)C(C)(C)C2=O (stereo not drawn)
- MIC [1]: 4 µg/mL (≈ 8.39 µM)
- MIC [2]: 4 µg/mL (≈ 8.39 µM)

Compound: CC(=O)c1c(O)cc(O)c2c1OC1=C(C(=O)C(C)(C)C(=O)C1(C)C)C2CC(C)C (stereo not drawn)
- MIC [1]: 4 µg/mL (≈ 9.99 µM)
- MIC [2]: 4 µg/mL (≈ 9.99 µM)

Compound: CCCCCCCCCCC(=O)c1c(O)cc(O)c2c1OC1=C(C(=O)C(C)(C)C(=O)C1(C)C)C2CC(C)C (stereo not drawn)
- MIC [1]: 1 µg/mL (≈ 1.9 µM)
- MIC [2]: 1 µg/mL (≈ 1.9 µM)

Compound: CCCCCCCCCC(=O)c1c(O)cc(O)c2c1OC1=C(C(=O)C(C)(C)C(=O)C1(C)C)C2CC(C)C (stereo not drawn)
- MIC [1]: 0.5 µg/mL (≈ 0.975 µM)
- MIC [2]: 0.5 µg/mL (≈ 0.975 µM)

Compound: CCCC(=O)c1c(O)cc(O)c2c1OC1=C(C(=O)C(C)(C)C(=O)C1(C)C)C2CC(C)C (stereo not drawn)
- MIC [1]: 2 µg/mL (≈ 4.67 µM)
- MIC [2]: 2 µg/mL (≈ 4.67 µM)

Compound: CC(C)CC1C2=C(Oc3cc(O)cc(O)c31)C(C)(C)C(=O)C(C)(C)C2=O (stereo not drawn)
- MIC [1]: 256 µg/mL (≈ 714 µM)
- MIC [2]: > 256 µg/mL

Compound: CC1COc2c(N3CCN(C)CC3)c(F)cc3c(=O)c(C(=O)O)cn1c23 (stereo not drawn) [OFLOXACIN]
- Activity [23]: inactive
- Ratio [24]: 16

Compound: CN[C@H](CC(C)C)C(=O)N[C@H]1C(=O)N[C@@H](CC(N)=O)C(=O)N[C@H]2C(=O)N[C@H]3C(=O)N[C@H](C(=O)N[C@H](C(=O)O)c4cc(O)cc(O)c4-c4cc3ccc4O)[C@H](O)c3ccc(c(Cl)c3)Oc3cc2cc(c3O[C@@H]2O[C@H](CO)[C@@H](O)[C@H](O)[C@H]2O[C@H]2C[C@](C)(N)[C@H](O)[C@H](C)O2)Oc2ccc(cc2Cl)[C@H]1O [VANCOMYCIN]
- MIC [2]: 0.5 to 1 µg/mL (≈ 0.345 to 0.69 µM)
- MIC [12]: 0.5 µg/mL (≈ 0.345 µM)
- MIC [13]: 0.5 µg/mL (≈ 0.345 µM)
- MIC [14]: 0.5 µg/mL (≈ 0.345 µM)
- MIC [15]: 0.5 µg/mL (≈ 0.345 µM)
- MIC [16]: > 32 µg/mL
- MIC [17]: > 32 µg/mL
- MIC [18]: > 32 µg/mL
- MIC [19]: > 32 µg/mL
- MIC [20]: > 32 µg/mL
- MIC [21]: > 32 µg/mL
- MIC [22]: > 32 µg/mL
- Activity [25]: inactive
- Activity [26]: Active

Compound: CC(C)CC1C2=C(Oc3c(C(=O)C4CCC4)c(O)cc(O)c31)C(C)(C)C(=O)C(C)(C)C2=O (stereo not drawn)
- MIC [1]: 8 µg/mL (≈ 18.2 µM)
- MIC [2]: 4 µg/mL (≈ 9.08 µM)
